What all share (format): functional, cell-based
One test has as its system T-cell. The test is described as follows: Cytotoxicity against ConA-stimulated Balb/c mouse T cells assessed as reduction in cell viability after 48 hrs by MTT assay. Summed up: (§1)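 Splenocytes from three male Balb/c mice (4−6 weeks); T and B cells enriched on nylon-wool column, stimulated with 5 μg/mL ConA (T) or 10 μg/mL LPS (B). Then handled as the tumor-cell MTT assay: 48 h exposure, 570 nm read, five concentrations 1–50 μM, 0.5% DMSO final, triplicate. Cyclosporin A and mycophenolate mofetil as positive controls.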

The next test relates to A2780. The test is described as follows: Cytotoxicity against human A2780 cells assessed as reduction in cell viability after 48 hrs by MTT assay. To be noted: A2780, 48 h. In outline: (§2)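 Cells grown in RPMI 1640 with 10% FBS, penicillin/streptomycin, at 37 °C, 5% CO2. Seeded at 5000 cells/well, compounds added after 24 h, then 48 h incubation; MTT formazan read at 570 nm. Five concentrations (50, 25, 10, 2.5, 1 μM), 0.5% DMSO final, triplicate experiments; IC50 as mean ± SEM. Gemcitabine and cisplatin as positive controls.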
On the technique in general: Tetrazolium assays rely on reduction of a dye to a coloured formazan, in cell work by metabolically active cells.

The test system of the next test is B16. The test is described as follows: Cytotoxicity against mouse B16 cells assessed as reduction in cell viability after 48 hrs by MTT assay. To be noted: B16, 48 h. In outline: as §2
The subject of another test is Panc02. The test is described as follows: Cytotoxicity against mouse Panc02 cells assessed as reduction in cell viability after 48 hrs by MTT assay. To be noted: Panc02, 48 h. In outline: as §2
The subject of another test is B-cell. The test is described as follows: Cytotoxicity against LPS-stimulated Balb/c mouse B cells assessed as reduction in cell viability after 48 hrs by MTT assay. Summed up:
as §1

In a further test the test system is SW1990. The test is described as follows: Cytotoxicity against human SW1990 cells assessed as reduction in cell viability after 48 hrs by MTT assay. To be noted: SW1990, 48 h. In outline:
as §2

In another test the test system is HepG2. The test is described as follows: Cytotoxicity against human HepG2 cells assessed as reduction in cell viability after 48 hrs by MTT assay. To be noted: HepG2, 48 h. In outline: as §2

One may read the IC50 as the point on the concentration scale where inhibition reaches its midpoint. `COC(=O)[C@]1(C)CCC[C@]23C(O)O[C@H](C[C@H]4[C@@H](C)c5ccoc5C[C@@H]42)[C@H]31` (some centres not stated): the IC50 in the test with T-cell, in the test on A2780, with B16, in the test on Panc02 and in the test with B-cell was over 10 µM in each case.

Regarding `COC(=O)[C@@]1(C)[C@@H]2CC[C@@H]3[C@@H]4[C@@H](OC[C@@]42CC[C@@H]1O)c1occc1[C@@H]3C`, the IC50 is over 10 µM with T-cell; over 10 µM with A2780; over 10 µM in the test with B16; over 10 µM with Panc02; over 10 µM in the test on B-cell; 2.9 to 8.9 µM in the test on SW1990.

Consider `COC(=O)[C@]1(C)[C@@H](O)CC[C@@]23C(=O)O[C@H]4c5occc5[C@H](C)[C@H](CC[C@@H]12)[C@H]43`, for which the IC50 was over 10 µM in the test on T-cell; over 10 µM in the test with A2780; over 10 µM in the test on B16; over 10 µM with Panc02; over 10 µM in the test with B-cell; 2.9 to 8.9 µM with SW1990.

With `COC(=O)[C@]1(C)CCC[C@]23CO[C@H]4c5occc5[C@H](C)[C@@H]([C@H]42)[C@@H](OC(C)=O)C[C@H]31`, the IC50 in the test on T-cell, in the test with A2780, in the test with B16, with Panc02 and with B-cell was over 10 µM in each case.

Turning to `COC(=O)[C@]1(C)CCC[C@@]2(COC(C)=O)[C@H]1[C@H](O)C[C@H]1[C@@H](C)C3=CC(=O)O[C@]3(OC)C[C@@H]12`, the half-inhibitory concentration (IC50) in the test with T-cell, in the test on A2780, in the test on B16, with Panc02 and in the test on B-cell was over 10 µM each time.

With `COC(=O)[C@]1(C)CCC[C@@]2(COC(C)=O)[C@H]1[C@H](O)C[C@H]1[C@@H](C)c3ccoc3C[C@@H]12`, the IC50 in the test with T-cell is over 10 µM; in the test with A2780, over 10 µM; in the test with B16, over 10 µM; in the test with Panc02, over 10 µM; in the test with HepG2, 3.9 µM; with B-cell it was over 10 µM. For the same molecule, the IC50 in the test with SW1990 was in the range of 2.9 to 8.9 µM.

As for `C=C1CC[C@@H]2[C@](C)(CCC[C@]2(C)C(=O)O)[C@H]1CC(=O)/C(C)=C/CO`, the IC50 in the test on T-cell, in the test on A2780, in the test on B16, in the test with Panc02 and in the test on B-cell was over 10 µM throughout.

In the case of `COC(=O)[C@]1(C)[C@@H](OC(C)=O)CC[C@@]23C(=O)O[C@H]4c5occc5[C@H](C)[C@H](CC[C@@H]12)[C@H]43`, the IC50 with T-cell, with A2780, in the test with B16, in the test on Panc02 and with B-cell was over 10 µM in each case.

For the molecule `COC(=O)[C@]1(C)[C@@H](OC(C)=O)CC[C@@]23CO[C@H]4c5occc5[C@H](C)[C@H](CC[C@H]21)[C@H]43`, the IC50 in the test with T-cell, with A2780, with B16, in the test with Panc02 and with B-cell was over 10 µM each time.

`COC(=O)[C@]1(C)CCC[C@]23CO[C@H]4c5occc5[C@H](C)[C@@H]([C@H]42)[C@@H](O)C[C@H]31`: the IC50 with T-cell is over 10 µM; in the test on A2780 it was over 10 µM; with B16, over 10 µM; with Panc02, over 10 µM; in the test with B-cell, over 10 µM; in the test with SW1990 it was 2.9 to 8.9 µM.

With `COC(=O)[C@@]1(C)[C@@H](OC(C)=O)CC[C@]2(C(=O)O)[C@H]3Cc4occc4[C@H](C)[C@@H]3CC[C@@H]12`, the IC50 in the test with T-cell, in the test with A2780, in the test with B16, in the test with Panc02 and in the test on B-cell was over 10 µM in each case.

In the case of `COC(=O)[C@]1(C)CCC[C@]2(COC(C)=O)c3cc4occc4c(C)c3C[C@@H](OC(C)=O)[C@H]21`, the IC50 with T-cell is over 10 µM; in the test with A2780, over 10 µM; in the test on B16 it was over 10 µM; in the test with Panc02, over 10 µM; with B-cell it was over 10 µM; with SW1990 it was 2.9 to 8.9 µM.

`C=C1CC[C@@H]2[C@](C)(CCC[C@]2(C)C(=O)O)[C@H]1/C=C/C(C)=O`: the IC50 in the test on T-cell, in the test with A2780, in the test on B16, in the test on Panc02 and with B-cell was over 10 µM each time.

With `Nc1ccn([C@@H]2O[C@H](CO)[C@@H](O)C2(F)F)c(=O)n1` [GEMCITABINE], the concentration for half-maximal inhibition (IC50) in the test on SW1990 is 2.3 µM.

(Values after ChEMBL document CHEMBL3994593, “Diterpenoids of the Cassane Type from Caesalpinia decapetala” (J Nat Prod, 2016).)
